Results taken from ChEMBL document CHEMBL4613254, “Using the Cancer Dependency Map to Identify the Mechanism of Action of a Cytotoxic Alkenyl Derivative from the Fruit of Choerospondias axillaris” (J Nat Prod, 2020).
The source made the active and inactive calls. No cut-off for these calls is given here.

Columns and labels:
[1] = target: T1, Monocarboxylate transporter 1 (Homo sapiens) (UniProt P53985); test: Inhibition of MCT1 in human A673 cells assessed as reduction in BrPA-induced cytotoxicity at 10 nM by SRB assay; format: cell-based
T1 sequence (whole entry): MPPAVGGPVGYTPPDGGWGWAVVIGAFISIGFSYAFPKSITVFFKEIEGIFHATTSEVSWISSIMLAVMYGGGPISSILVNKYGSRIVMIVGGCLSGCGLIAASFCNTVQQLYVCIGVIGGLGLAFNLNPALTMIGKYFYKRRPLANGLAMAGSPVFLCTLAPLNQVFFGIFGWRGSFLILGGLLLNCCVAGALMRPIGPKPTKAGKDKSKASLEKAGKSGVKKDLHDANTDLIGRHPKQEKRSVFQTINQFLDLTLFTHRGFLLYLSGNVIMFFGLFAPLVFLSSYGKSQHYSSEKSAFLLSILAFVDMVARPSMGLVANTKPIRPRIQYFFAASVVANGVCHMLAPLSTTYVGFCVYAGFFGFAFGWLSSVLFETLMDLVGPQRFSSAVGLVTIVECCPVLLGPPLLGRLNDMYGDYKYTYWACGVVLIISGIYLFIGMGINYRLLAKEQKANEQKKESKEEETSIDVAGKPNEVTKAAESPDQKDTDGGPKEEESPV
Method in brief: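 A-673 cells were grown in RPMI-1640 with 5% FBS. Test compound or AZD3965 was added 1 h before BrPA, with DMSO as the vehicle control. Viability was read by SRB staining after TCA fixation, with absorbance at 560 nm.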

[2] = tested on: A673; test: Growth inhibition of human A673 cells assessed as reduction in cell viability up to 10 uM after 48 hrs by SRB assay; format: functional, cell-based
Method in brief: (§1)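 Cells were kept in RPMI-1640 with 5% FBS and 50 μg/mL gentamicin at 37 °C and 5% CO2, and plated at 4,000–6,000 cells/well to adhere overnight. Compounds in DMSO (0.5% v/v final) went to triplicate wells for 48 h. Cells were fixed with 10% TCA, and time-0 plates were fixed at dosing. SRB absorbance was read at 560 nm, with GI50 fitted by non-linear regression for each experiment.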

[3] = tested on: HCT-15; test: Cytotoxicity against human HCT15 cells assessed as reduction in cell viability; format: functional, cell-based
[4] = tested on: HeLa; test: Cytotoxicity against human HeLa cells assessed as reduction in cell viability; format: functional, cell-based
[5] = tested on: A2780; test: Cytotoxicity against human A2780 cells assessed as reduction in cell viability; format: functional, cell-based
[6] = tested on: A673; test: Growth inhibition of human A673 cells assessed as reduction in cell viability after 48 hrs by SRB assay; format: functional; settings: A673, 48 h; method in brief: as §1
[7] = Growth inhibition of human SJCRH30 cells assessed as reduction in cell viability after 48 hrs by SRB assay; format: functional; method in brief: as §1
[8] = Growth inhibition of human D283 cells assessed as reduction in cell viability after 48 hrs by SRB assay; format: functional; settings: D283, 48 h
Method in brief: (§2)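 Cells were grown in IMEM with 5% FBS and 25 μg/mL gentamicin at 37 °C and 5% CO2, then seeded at 4,000–6,000 cells/well overnight. DMSO solutions (0.5% v/v final) were added to triplicate wells for 48 h, and time-0 plates were fixed at addition. Fixation was with TCA; for D283, 20% TCA was added straight into the medium. SRB absorbance at 560 nm gave GI50 by non-linear regression.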

[9] = tested on: Hep293TT; test: Growth inhibition of human Hep293TT cells assessed as reduction in cell viability after 48 hrs by SRB assay; format: functional; method in brief: as §1
[10] = tested on: SK-ES1; test: Growth inhibition of human SK-ES-1 cells assessed as reduction in cell viability after 48 hrs by SRB assay; format: functional; settings: SK-ES1, 48 h; method in brief: as §1
[11] = tested on: D341 cell line; test: Growth inhibition of human D341 cells assessed as reduction in cell viability after 48 hrs by SRB assay; format: functional; settings: D341, 48 h; method in brief: as §2
[12] = tested on: HCC1806; test: Growth inhibition of human HCC1806 cells assessed as reduction in cell viability up to 10 uM after 48 hrs by SRB assay; format: functional, cell-based; method in brief: as §1
[13] = tested on: Daoy; test: Growth inhibition of human DaOY cells assessed as reduction in cell viability up to 10 uM after 48 hrs by SRB assay; format: functional, cell-based; method in brief: as §2

Row | Compound | GI50 [6] [nM] | GI50 [7] [nM] | GI50 [8] [nM] | GI50 [9] [nM] | other results
1 | Cc1[nH]nc(C(F)(F)F)c1Cc1sc2c(c1C(=O)N1C[C@](C)(O)CO1)c(=O)n(C)c(=O)n2C(C)C |  |  |  |  | inhibition [1]: Active; growth inhibition (GI) [2]: inactive
2 | CCCC/C=C\CCCCCCCCCCC[C@@H]1C[C@]2(O)CC(=O)C[C@H](O1)[C@@H]2O |  |  |  |  | IC50 [3]: 3000 to 30000 nM; IC50 [4]: 3000 to 30000 nM; IC50 [5]: 3000 to 30000 nM
3 | CCCC/C=C\CCCCCCCCC[C@H](O)C[C@]1(O)CC(=O)C=C[C@H]1O | 650 | 240 | 410 | 500 | 
4 | CCCC/C=C\CCCCCCCCC[C@H](O)Cc1cc(O)ccc1O | 160 | 170 | 80 | 1020 | 
5 | CCCC/C=C\CCCCCCCCCCC[C@H](O)Cc1cc(O)ccc1O | 320 | 120 | 240 | 700 | 
6 | CCCC/C=C\CCCCCCCCCCCc1cc2cc(O)ccc2o1 | 190 | > 10000 | 70 | > 10000 | GI50 [10]: 120 nM; GI50 [11]: 20 nM; growth inhibition (GI) [12]: inactive; growth inhibition (GI) [13]: inactive; inhibition [1]: Active
7 | CCCC/C=C\CCCCCCCCCCC[C@H](O)C[C@]1(O)CC(=O)C=C[C@H]1O | 580 | 180 | 400 | 390 | 
